According to ChEMBL document CHEMBL2417413, “Synthesis and biological evaluation of 1,7,8,8a-tetrahydro-3H-oxazolo[3,4-a]pyrazin-6(5H)-ones as antitumoral agents” (Bioorg Med Chem, 2013):
Calls of active or inactive are those of the source. No cut-off for these calls is given here.

Legend:
8305C [1] = assay: Induction of apoptosis in human 8305C cells assessed as DNA fragmentation at 50 uM after 24 hrs by SYBR green-1 staining-based electrophoretic analysis; assay type: functional, cell-based
How it was run: (§1)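 After 24 h of treatment, DNA was extracted from untreated and treated cells. Fragments were separated on a 2% agarose gel with SYBR Green I staining, and GAPDH-1 served as the reference gene.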

FTC-133 [2] = assay: Induction of apoptosis in human FTC-133 cells assessed as DNA fragmentation at 50 uM after 24 hrs by SYBR green-1 staining-based electrophoretic analysis; assay type: functional, cell-based; how it was run: as §1
8305C [3] = assay: Induction of apoptosis in human 8305C cells assessed as caspase-3 activation at 50 uM after 24 hrs by fluorescence microscopic analysis (reference value: 3.22 +/- 1%); assay type: functional
FTC-133 [4] = assay: Induction of apoptosis in human FTC-133 cells assessed as caspase-3 activation at 50 uM after 24 hrs by fluorescence microscopic analysis (reference value: 2.51 +/- 1%); assay type: functional
8305C [5] = assay: Cytotoxicity against human 8305C cells assessed as reduction in cell viability after 24 hrs by MTT assay; assay type: functional, cell-based
How it was run: (§2)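 Cells seeded at 6 × 10^5 per well and exposed to 5–100 µM for 24 h at 37 °C in 5% CO2. Then 0.5% MTT in PBS (pH 7.4) was added for 1 h, supernatant replaced with DMSO, and OD read at 570 nm. IC50 was read graphically from dose-effect curves. Values are mean ± SD of four independent experiments, each run in triplicate.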

FTC-133 [6] = assay: Cytotoxicity against human FTC-133 cells assessed as reduction in cell viability after 24 hrs by MTT assay; assay type: functional, cell-based; details: FTC-133, 24 h; how it was run: as §2
8305C [7] = assay: Cytotoxicity against human 8305C cells assessed as reduction in cell viability at 50 uM after 24 hrs by MTT assay; assay type: functional, cell-based
How it was run: (§3)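 Cultures were treated at 50 µM for 24 h at 37 °C in 5% CO2 alongside untreated controls. Viability was read by MTT reduction (0.5% MTT in PBS pH 7.4, 1 h), with formazan dissolved in DMSO and OD measured at 570 nm.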

FTC-133 [8] = assay: Cytotoxicity against human FTC-133 cells assessed as reduction in cell viability at 50 uM after 24 hrs by MTT assay; assay type: functional, cell-based; how it was run: as §3

O=C1CN2/C(=N/c3ccc4ccc5cccc6ccc3c4c56)OCC2CN1c1ccccc1 (configuration not stated)
Activity (8305C [1]): Active | Activity (FTC-133 [2]): Active | Activity (8305C [3]): 18.24% | Activity (FTC-133 [4]): 29.3% | IC50 (8305C [5]): 80.3 µM | IC50 (FTC-133 [6]): 74.2 µM | Activity (8305C [7]): Active | Activity (FTC-133 [8]): Active

O=C1CN2/C(=N/c3ccccc3)OCC2CN1C1CCCCC1 (configuration not stated)
Activity (8305C [1]): Active | Activity (FTC-133 [2]): Active | Activity (8305C [3]): 75.88% | Activity (FTC-133 [4]): 88.68% | IC50 (8305C [5]): 70.7 µM | IC50 (FTC-133 [6]): 50 µM | Activity (8305C [7]): Active | Activity (FTC-133 [8]): Active

O=C1CN2/C(=N/c3cccc4ccccc34)OCC2CN1C1CCCCC1 (configuration not stated)
Activity (8305C [1]): Active | Activity (FTC-133 [2]): Active | Activity (8305C [3]): 78.56% | Activity (FTC-133 [4]): 90.56% | IC50 (8305C [5]): 61 µM | IC50 (FTC-133 [6]): 44.8 µM | Activity (8305C [7]): Active | Activity (FTC-133 [8]): Active

O=C1CN2/C(=N/c3ccc4ccc5cccc6ccc3c4c56)OCC2CN1C1CCCCC1 (configuration not stated)
Activity (8305C [1]): Active | Activity (FTC-133 [2]): Active | Activity (8305C [3]): 68.3% | Activity (FTC-133 [4]): 89.24% | IC50 (8305C [5]): 68.5 µM | IC50 (FTC-133 [6]): 48.3 µM | Activity (8305C [7]): Active | Activity (FTC-133 [8]): Active
